Test results: ChEMBL document CHEMBL1143246, “Design and synthesis of bicyclic pyrimidinones as potent and orally bioavailable HIV-1 integrase inhibitors” (J Med Chem, 2008)

Legend:
[1] = tested on: Human immunodeficiency virus 1; test: Antiviral activity against HIV1 in human MT4 cell assessed as inhibition of virus spread in presence of 10% fetal bovine serum; format: functional; details: Human immunodeficiency virus 1, MT4; read-out: CIC95
Outline: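 Spread of HIV-1 infection in MT-4 human T-lymphoid cell culture with 10% fetal bovine serum; CIC95 is the concentration inhibiting spread by ≥95%; mean of at least three independent experiments.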

[2] = tested on: Human immunodeficiency virus 1; test: Antiviral activity against HIV1 in human MT4 cell assessed as inhibition of virus spread in presence of 50% normal human serum; format: functional; details: Human immunodeficiency virus 1, MT4; read-out: CIC95
Outline: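 Spread of HIV-1 infection in MT-4 human T-lymphoid cell culture with 50% normal human serum; CIC95 is the concentration inhibiting spread by ≥95%; mean of at least three independent experiments.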

[3] = Protein binding in rat plasma; format: ADME, cell-free; details: read-out: PPB (converted)
Outline: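 Plasma protein binding was measured by ultrafiltration after a 1 h incubation of compound in plasma at 37 °C.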

[4] = Protein binding in dog plasma; format: ADME, cell-free, Canis lupus familiaris; details: read-out: PPB (converted)
Outline: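 Plasma protein binding measured by ultrafiltration after incubation at 37 °C for 1 h.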

[5] = Oral bioavailability in rat at 3 mg/kg; format: ADME, organism-based; details: in vivo
Outline: (§1)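 In vivo PK: iv dosing in DMSO/PEG400/H₂O mixtures, oral dosing as methylcellulose suspension. Half-life was taken after iv dosing; AUC and Cmax after po dosing.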

[6] = Plasma clearance in rat at 3 mg/kg, po or 3 mg/kg, iv; format: ADME, organism-based; outline: as §1
[7] = Oral bioavailability in dog at 4 mg/kg; format: ADME, organism-based, Canis lupus familiaris; details: in vivo; outline: as §1
[8] = Plasma clearance in dog at 1 mg/kg, iv or 4 mg/kg, po; format: ADME, organism-based, Canis lupus familiaris; outline: as §1
[9] = Half life in rat at 3 mg/kg, iv; format: ADME, organism-based; set-up: dose 3 mg/kg, route intravenous; details: in vivo; outline: as §1
[10] = Half life in dog at 1 mg/kg, iv; format: ADME, organism-based, Canis lupus familiaris; set-up: dose 1 mg/kg, route intravenous; details: in vivo; outline: as §1
[11] = AUC in rat at 3 mg/kg, po; format: ADME, organism-based; set-up: dose 3 mg/kg, route oral; details: plasma; outline: as §1
[12] = AUC in rat at 10 mg/kg, po; format: ADME, organism-based; set-up: dose 10 mg/kg, route oral; details: plasma; outline: as §1
[13] = Cmax in rat at 3 mg/kg, po; format: ADME, organism-based; set-up: dose 3 mg/kg, route oral; details: in vivo; outline: as §1
[14] = Cmax in rat at 10 mg/kg, po; format: ADME, organism-based; set-up: dose 10 mg/kg, route oral; details: in vivo; outline: as §1
[15] = Volume of distribution at steady state in rat at 3 mg/kg, iv or 3 mg/kg, po; format: ADME, organism-based; details: in vivo, read-out: Vdss
[16] = Volume of distribution at steady state in dog at 1 mg/kg, iv or 4 mg/kg, po; format: ADME, organism-based, Canis lupus familiaris; details: in vivo, read-out: Vdss
Outline: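 Dogs received 1 mg/kg intravenously in DMSO/PEG400/H₂O (20%-40%-40%) and 4 mg/kg orally as a 1% methylcellulose suspension. Volume of distribution was derived from the plasma concentration data.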

[17] = Inhibition of recombinant HIV1 integrase strand transfer activity
Homo sapiens = organism: Homo sapiens; test: Protein binding in human plasma; details: read-out: PPB (converted)

Compound: CN(C)C(=O)C(=O)N(C)[C@H]1CCCn2c1nc(C(=O)NCc1ccc(F)cc1)c(O)c2=O
- IC95 [1]: 33 nM
- IC95 [2]: 43 nM
- fraction unbound [3]: 0.16
- fraction unbound [4]: 0.34
- bioavailability [5]: 47%
- clearance [6]: 11 mL/min/kg
- bioavailability [7]: 39%
- clearance [8]: 15 mL/min/kg
- half-life [9]: 14 h
- half-life [10]: 1.7 h
- AUC [11]: 2.5 µM·h
- AUC [12]: 3.8 µM·h
- Cmax [13]: 2000 nM
- Cmax [14]: 2500 nM
- Vd [15]: 3 L/kg
- Vd [16]: 1.2 L/kg
- IC50 [17]: 12 nM
- fraction unbound (Homo sapiens): 0.37
